Active and inactive are the calls of the source. The calls are words filed in the database; no cut-off is given here.
Assays:
[1] = Hemolytic activity in sheep RBC; assay type: ADME, cell-based, Ovis aries, Erythrocyte; conditions: sheep red blood cells (erythrocytes)
Method in brief: (§1)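 Sheep RBCs suspended at 5% in PBS; 150 µL added to 50 µL compound dilutions (5120 to 10 µg/mL series). Incubated 1 h at 37 °C, then centrifuged; supernatant absorbance read at 540 nm. Lysis (%) = (A−A0)/(Atotal−A0)×100, with untreated 5% RBC as A0 and 0.1% Triton X-100 as total.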

Enterococcus faecalis [2] = experiment: Antibacterial activity against Enterococcus faecalis; assay type: functional
Method in brief: (§2)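 Broth microdilution per CLSI in cation-adjusted Mueller-Hinton broth; 4-6 h cultures (~10⁸ CFU/mL) diluted to ~10⁶ CFU/mL and mixed 1:1 with twofold dilutions of water-dissolved compound (256 to 0.5 µg/mL). Incubated 16-20 h at 37 °C; MIC read visually. Each concentration run in duplicate, whole experiment repeated at least twice. MRSA, KPC and NDM-1 strains were clinical isolates.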

Staphylococcus aureus [3] = experiment: Antibacterial activity against Staphylococcus aureus; assay type: functional; method in brief: as §2
Staphylococcus aureus [4] = experiment: Antibacterial activity against methicillin-resistant Staphylococcus aureus; assay type: functional
Escherichia coli [5] = experiment: Antibacterial activity against Escherichia coli; assay type: functional; method in brief: as §2
Staphylococcus aureus [6] = experiment: Antibacterial activity against methicillin-resistant Staphylococcus aureus isolate M5 after 16 to 20 hrs by broth microdilution method; assay type: functional
Method in brief: (§3)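 CLSI broth microdilution in cation-adjusted Mueller-Hinton broth. A 4-6 h culture was diluted to about 10⁶ CFU/mL and mixed 1:1 with twofold compound dilutions (256–0.5 µg/mL before mixing) prepared from aqueous stocks. Plates were incubated at 37 °C for 16-20 h. Each concentration was tested in duplicate, and the experiment was repeated at least twice.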

Klebsiella pneumoniae [7] = experiment: Antibacterial activity against carbapenemase-producing Klebsiella pneumoniae isolate K3 after 16 to 20 hrs by broth microdilution method; assay type: functional; method in brief: as §2
Staphylococcus aureus [8] = experiment: Induction of cytoplasmic membrane depolarization in Staphylococcus aureus ATCC 29213 at 20 ug/ml measured every 2 mins for 12 mins by diSC35 staining based fluorescence assay; assay type: functional, organism-based
Method in brief: (§4)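 Mid-log cells (4–6 h) pelleted, washed and resuspended (~10^8 CFU/mL) in PBS for S. aureus, or in 5 mM HEPES, 5 mM glucose and 100 mM KCl (1:1:1) for E. coli. Preloaded with diSC35 (10 µM, 50 µL), 30 min for S. aureus and 40 min plus EDTA (200 µM, 50 µL) for E. coli. Baseline read 8 min (ex 622/em 670 nm), then compound added to 20 µg/mL final and read every 2 min for 12 min. Water control.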

Enterobacteriaceae [9] = experiment: Antibacterial activity against NDM-1-producing Enterobacteriaceae isolate N3 after 16 to 20 hrs by broth microdilution method; assay type: functional; method in brief: as §2
Staphylococcus aureus [10] = experiment: Antibacterial activity against methicillin-resistant Staphylococcus aureus isolate M8 after 16 to 20 hrs by broth microdilution method; assay type: functional; method in brief: as §3
Klebsiella pneumoniae [11] = experiment: Antibacterial activity against carbapenemase-producing Klebsiella pneumoniae isolate K1 after 16 to 20 hrs by broth microdilution method; assay type: functional; method in brief: as §2
Enterobacteriaceae [12] = experiment: Antibacterial activity against NDM-1-producing Enterobacteriaceae isolate N6 after 16 to 20 hrs by broth microdilution method; assay type: functional; method in brief: as §2
Staphylococcus aureus [13] = experiment: Antibacterial activity against methicillin-resistant Staphylococcus aureus isolate M9 after 16 to 20 hrs by broth microdilution method; assay type: functional; method in brief: as §3
Staphylococcus aureus [14] = experiment: Antibacterial activity against methicillin-resistant Staphylococcus aureus isolate M6 after 16 to 20 hrs by broth microdilution method; assay type: functional; method in brief: as §3
Klebsiella pneumoniae [15] = experiment: Antibacterial activity against carbapenemase-producing Klebsiella pneumoniae isolate K7 after 16 to 20 hrs by broth microdilution method; assay type: functional; method in brief: as §2
Staphylococcus aureus [16] = experiment: Antibacterial activity against methicillin-resistant Staphylococcus aureus after 16 to 20 hrs by broth microdilution method; assay type: functional; method in brief: as §3
Enterobacteriaceae [17] = experiment: Antibacterial activity against NDM-1-producing Enterobacteriaceae isolate N9 after 16 to 20 hrs by broth microdilution method; assay type: functional; method in brief: as §2
Klebsiella pneumoniae [18] = experiment: Antibacterial activity against carbapenemase-producing Klebsiella pneumoniae isolate K9 after 16 to 20 hrs by broth microdilution method; assay type: functional; method in brief: as §2
Enterobacteriaceae [19] = experiment: Antibacterial activity against NDM-1-producing Enterobacteriaceae after 16 to 20 hrs by broth microdilution method; assay type: functional; method in brief: as §2
Enterobacteriaceae [20] = experiment: Antibacterial activity against NDM-1-producing Enterobacteriaceae isolate N1 after 16 to 20 hrs by broth microdilution method; assay type: functional; method in brief: as §2
Staphylococcus aureus [21] = experiment: Antibacterial activity against methicillin-resistant Staphylococcus aureus isolate M10 after 16 to 20 hrs by broth microdilution method; assay type: functional; method in brief: as §3
Enterobacteriaceae [22] = experiment: Antibacterial activity against NDM-1-producing Enterobacteriaceae isolate N4 after 16 to 20 hrs by broth microdilution method; assay type: functional; method in brief: as §2
Escherichia coli [23] = experiment: Induction of outer membrane permeabilization in Escherichia coli ATCC 25922 at 20 ug/ml measured every 2 mins for 12 mins by NPN staining based fluorescence assay; assay type: functional, organism-based
Method in brief: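 Mid-log E. coli (~10^8 CFU/mL) in black plates pre-incubated about 40 min with NPN (10 µM, 50 µL). Baseline read 8 min (ex 350/em 420 nm), then compound added to 20 µg/mL final and fluorescence followed every 2 min for 12 min. Water-treated control.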

Klebsiella pneumoniae [24] = experiment: Antibacterial activity against carbapenemase-producing Klebsiella pneumoniae isolate K8 after 16 to 20 hrs by broth microdilution method; assay type: functional; method in brief: as §2
Enterobacteriaceae [25] = experiment: Antibacterial activity against NDM-1-producing Enterobacteriaceae isolate N2 after 16 to 20 hrs by broth microdilution method; assay type: functional; method in brief: as §2
Staphylococcus aureus [26] = experiment: Induction of inner membrane permeabilization in Staphylococcus aureus ATCC 29213 at 20 ug/ml measured every 2 mins for 12 mins by propidium iodide staining based fluorescence assay; assay type: functional, organism-based
Method in brief: (§5)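 Mid-log cells (~10^8 CFU/mL) pre-incubated with propidium iodide (10 µM, 50 µL), 30 min for S. aureus and 40 min for E. coli. Fluorescence (ex 535/em 617 nm) read for 8 min, then compound added to 20 µg/mL final and monitored every 2 min for 12 min. Water-treated control.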

Staphylococcus aureus [27] = experiment: Antibacterial activity against methicillin-resistant Staphylococcus aureus isolate M2 after 16 to 20 hrs by broth microdilution method; assay type: functional; method in brief: as §3
Klebsiella pneumoniae [28] = experiment: Antibacterial activity against carbapenemase-producing Klebsiella pneumoniae isolate K4 after 16 to 20 hrs by broth microdilution method; assay type: functional; method in brief: as §2
Klebsiella pneumoniae [29] = experiment: Antibacterial activity against carbapenemase-producing Klebsiella pneumoniae isolate K2 after 16 to 20 hrs by broth microdilution method; assay type: functional; method in brief: as §2
Enterobacteriaceae [30] = experiment: Antibacterial activity against NDM-1-producing Enterobacteriaceae isolate N10 after 16 to 20 hrs by broth microdilution method; assay type: functional; method in brief: as §2
Enterococcus faecalis [31] = experiment: Antibacterial activity against Enterococcus faecalis after 16 to 20 hrs by broth microdilution method; assay type: functional; method in brief: as §2
Klebsiella pneumoniae [32] = experiment: Antibacterial activity against carbapenemase-producing Klebsiella pneumoniae isolate K6 after 16 to 20 hrs by broth microdilution method; assay type: functional; method in brief: as §2
Enterobacteriaceae [33] = experiment: Antibacterial activity against NDM-1-producing Enterobacteriaceae isolate N7 after 16 to 20 hrs by broth microdilution method; assay type: functional; method in brief: as §2
[34] = Hemolytic activity in sheep RBC after 1 hr; assay type: ADME, cell-based, Ovis aries, Erythrocyte; conditions: sheep red blood cells (erythrocytes); method in brief: as §1
Enterobacteriaceae [35] = experiment: Antibacterial activity against NDM-1-producing Enterobacteriaceae isolate N8 after 16 to 20 hrs by broth microdilution method; assay type: functional; method in brief: as §2
Klebsiella pneumoniae [36] = experiment: Antibacterial activity against carbapenemase-producing Klebsiella pneumoniae after 16 to 20 hrs by broth microdilution method; assay type: functional; method in brief: as §2
Enterobacteriaceae [37] = experiment: Antibacterial activity against NDM-1-producing Enterobacteriaceae isolate N5 after 16 to 20 hrs by broth microdilution method; assay type: functional; method in brief: as §2
Klebsiella pneumoniae [38] = experiment: Antibacterial activity against carbapenemase-producing Klebsiella pneumoniae isolate K10 after 16 to 20 hrs by broth microdilution method; assay type: functional; method in brief: as §2
Staphylococcus aureus [39] = experiment: Antibacterial activity against Staphylococcus aureus ATCC 29213 after 16 to 20 hrs by broth microdilution method; assay type: functional; method in brief: as §3
Klebsiella pneumoniae [40] = experiment: Antibacterial activity against carbapenemase-producing Klebsiella pneumoniae isolate K5 after 16 to 20 hrs by broth microdilution method; assay type: functional; method in brief: as §2
Escherichia coli [41] = experiment: Antibacterial activity against Escherichia coli ATCC 25922 after 16 to 20 hrs by broth microdilution method; assay type: functional; method in brief: as §2
Staphylococcus aureus [42] = experiment: Antibacterial activity against methicillin-resistant Staphylococcus aureus isolate M1 after 16 to 20 hrs by broth microdilution method; assay type: functional; method in brief: as §3
Escherichia coli [43] = experiment: Induction of cytoplasmic membrane depolarization in Escherichia coli ATCC 25922 at 20 ug/ml measured every 2 mins for 12 mins by diSC35 staining based fluorescence assay; assay type: functional, organism-based; method in brief: as §4
Staphylococcus aureus [44] = experiment: Antibacterial activity against methicillin-resistant Staphylococcus aureus isolate M4 after 16 to 20 hrs by broth microdilution method; assay type: functional; method in brief: as §3
Escherichia coli [45] = experiment: Induction of inner membrane permeabilization in Escherichia coli ATCC 25922 at 20 ug/ml measured every 2 mins for 12 mins by propidium iodide staining based fluorescence assay; assay type: functional, organism-based; method in brief: as §5
Staphylococcus aureus [46] = experiment: Antibacterial activity against methicillin-resistant Staphylococcus aureus isolate M7 after 16 to 20 hrs by broth microdilution method; assay type: functional; method in brief: as §3
Staphylococcus aureus [47] = experiment: Antibacterial activity against methicillin-resistant Staphylococcus aureus isolate M3 after 16 to 20 hrs by broth microdilution method; assay type: functional; method in brief: as §3
Salmonella enterica = experiment: Antibacterial activity against Salmonella enterica after 16 to 20 hrs by broth microdilution method; assay type: functional; method in brief: as §2

H-GIGKFLKKAKKFGKAFVKLLKK-NH2 showed an HC50 [1] of 120 µg/mL, an MIC (Enterococcus faecalis [2]) of 64 µg/mL and an MIC (Staphylococcus aureus [3]) of 8 to 16 µg/mL. It also gave an MIC (Staphylococcus aureus [4]) of 16 to 32 µg/mL and an MIC (Escherichia coli [5]) of 16 to 32 µg/mL.
For CCCCCCCCN(CCCCCCCC)C(=O)[C@H](C)N.Cl, the MIC (Staphylococcus aureus [6]) was 4 µg/mL, the MIC (Klebsiella pneumoniae [7]) was 16 µg/mL and the Activity (Staphylococcus aureus [8]) was “Active”. The MIC (Enterobacteriaceae [9]) was 64 µg/mL, the MIC (Staphylococcus aureus [10]) was 4 µg/mL and the MIC (Klebsiella pneumoniae [11]) was 16 µg/mL. The MIC (Enterobacteriaceae [12]) was 64 µg/mL, the MIC (Staphylococcus aureus [13]) was 4 µg/mL and the MIC (Staphylococcus aureus [14]) was 4 µg/mL. For the same compound, the MIC (Klebsiella pneumoniae [15]) was 32 µg/mL, the MIC (Staphylococcus aureus [16]) was 4 µg/mL and the MIC (Enterobacteriaceae [17]) was 64 µg/mL. For the same compound, the MIC (Klebsiella pneumoniae [18]) was 16 µg/mL, the MIC (Enterobacteriaceae [19]) was 64 µg/mL and the MIC (Enterobacteriaceae [20]) was 64 µg/mL. The MIC (Staphylococcus aureus [21]) was 4 µg/mL, the MIC (Enterobacteriaceae [22]) was 64 µg/mL and the Activity (Escherichia coli [23]) was “Active”. For the same compound, the MIC (Klebsiella pneumoniae [24]) was 16 µg/mL, the MIC (Enterobacteriaceae [25]) was 64 µg/mL and the Activity (Staphylococcus aureus [26]) was “Active”. For the same compound, the MIC (Staphylococcus aureus [27]) was 4 µg/mL, the MIC (Klebsiella pneumoniae [28]) was 32 µg/mL and the MIC (Klebsiella pneumoniae [29]) was 16 µg/mL. It also gave an MIC (Enterobacteriaceae [30]) of 64 µg/mL, an MIC (Enterococcus faecalis [31]) of 8 µg/mL and an MIC (Klebsiella pneumoniae [32]) of 32 µg/mL. It also gave an MIC (Enterobacteriaceae [33]) of 64 µg/mL, an HC50 at 1 h [34] of 306 µg/mL and an MIC (Enterobacteriaceae [35]) of 64 µg/mL. For the same compound, the MIC (Klebsiella pneumoniae [36]) was 16 µg/mL, the MIC (Enterobacteriaceae [37]) was 64 µg/mL and the MIC (Klebsiella pneumoniae [38]) was 16 µg/mL. The MIC (Staphylococcus aureus [39]) was 4 µg/mL, the MIC (Klebsiella pneumoniae [40]) was 32 µg/mL and the MIC (Escherichia coli [41]) was 4 µg/mL. For the same compound, the MIC (Staphylococcus aureus [42]) was 4 µg/mL, the Activity (Escherichia coli [43]) was “Active” and the MIC (Staphylococcus aureus [44]) was 4 µg/mL. For the same compound, the Activity (Escherichia coli [45]) was “Active”, the MIC (Staphylococcus aureus [46]) was 4 µg/mL and the MIC (Staphylococcus aureus [47]) was 4 µg/mL. For the same compound, the MIC (Salmonella enterica) was 32 µg/mL.

From ChEMBL document CHEMBL4130549, “Synthesis and bioactivities study of new antibacterial peptide mimics: The dialkyl cationic amphiphiles” (Eur J Med Chem, 2018)
